Laboratory results reported in publication PMC8176898 (Journal of the American Chemical Society, 2021).
Values belong to the molecule of their own block, whether it stands above or below them. Ends that are not written are not given here.

B6: TAMRA-APP_(C-term) probe, (TAMRA)-NNG-QNGYENPTYKFFEQMQN (peptide)
peptide: {TAMRA}-NNGQNGYENPTYKFFEQMQN

Legend:
[1] = system: Aβ42 levels, primary cortical neurons (APPswe/PS1ΔE9); assay: Aβ42 ELISA of conditioned medium of APPswe/PS1ΔE9 neurons; format: cell-based, mouse; conditions: 24 h incubation
[2] = system: primary cortical neurons (APPswe/PS1ΔE9); assay: LDH release; conditions: after 24 h of treatment, TAT-14 10 μM; same conditioned medium as ELISA
[3] = In vitro human plasma stability; format: in vitro ADME
In short: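 Test peptides incubated in human plasma at 37 °C for up to 24 h. At various time points, peptide was extracted and quantified by UPLC. A buffer-only control was run alongside. Mean ± SEM, n = 3.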

[4] = In vitro hepatic clearance, mouse liver microsomes; format: in vitro ADME
primary neurons = assay: Neuronal cell viability; conditions: colorimetric readout of metabolic activity
[5] = molecular target: T1, human Mint2-PTB-ARM (Mint2-PARM), PARMHis6, residues 364-570 (human, UniProt Q99767 364-570); assay: fluorescence polarisation
T1 sequence (looked up): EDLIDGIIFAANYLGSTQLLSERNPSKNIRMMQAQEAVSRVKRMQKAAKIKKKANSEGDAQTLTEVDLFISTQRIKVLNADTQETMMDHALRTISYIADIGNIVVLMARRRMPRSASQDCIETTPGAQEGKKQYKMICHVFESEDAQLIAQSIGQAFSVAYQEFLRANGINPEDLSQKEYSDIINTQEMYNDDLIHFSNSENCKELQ

[6] = molecular target: B6; assay: fluorescence polarisation
Mint2-PARM D462A = molecular target: T2, Mint2-PARM D462A (human, UniProt Q99767 364-570, D462A); assay: fluorescence polarisation
T2 sequence (looked up): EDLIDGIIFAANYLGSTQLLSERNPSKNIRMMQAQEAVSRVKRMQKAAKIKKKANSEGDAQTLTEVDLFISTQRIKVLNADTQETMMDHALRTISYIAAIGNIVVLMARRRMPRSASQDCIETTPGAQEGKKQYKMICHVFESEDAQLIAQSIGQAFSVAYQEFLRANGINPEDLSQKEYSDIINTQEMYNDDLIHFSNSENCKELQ

Molecule: C[C@H](NC(=O)Cc1cc(F)cc(F)c1)C(=O)NC(C(=O)OC(C)(C)C)c1ccccc1 (stereo partly drawn) [DAPT, N-[N-(3,5-difluorophenacetyl)-l-alanyl]-s-phenyl-glycine tert-butyl ester, reference compound]
reduction of Aβ42 levels (positive control) ([1]; concentration not given): 47%
LDH release relative to vehicle control (in words) [2]: low LDH levels

half-life (T1/2) in human plasma ([3]; 37 °C, up to 24 h, UPLC read-out, n = 3): < 30 min
half-life ([3]; human): 26 min
microsomal CLint [4]: 15.4 ± 2.5 µL/min/mg
Molecule: NGYENPTYKFFE [APPWT peptide]

Molecule: cyclo(DLATEPAK(Dap)-14 (bicyclic or more) [MiniAp4-14]
reduction of Aβ42 levels relative to vehicle control ([1]; 10 μM, vehicle 0.25% DMSO): did not affect Aβ42 production
adverse effect on cell viability over the concentration curve (in words) (primary neurons): no toxicity

Ki [5]: 4 ± 0.2 µM
Molecule: NGYENPTYKFFE [APPWT peptide (NGYENPTYKFFE; residues 755-766)]

Ki [5]: ≥ 500 µM
Molecule: NGYEQPTYKFFE (peptide, UniProt P05067 755-766, looked up) [APPWT peptide N759Q]

fold decrease in affinity relative to the APPWT peptide [5]: 76 fold
Molecule: NGAENPTYKFFE (peptide, UniProt P05067 755-766, looked up) [APPWT peptide Y757A]

fold decrease in affinity relative to the APPWT peptide [5]: 14 fold
Molecule: NGYENPTYKAFE (peptide, UniProt P05067 755-766, looked up) [APPWT peptide F764A]

binding result [5]: binds
Molecule: NGYENPTWKFFE (peptide, UniProt P05067 755-766, looked up) [APPWT peptide Y762W]

binding result [5]: binds
Molecule: NGYENPTYKWFE (peptide, UniProt P05067 755-766, looked up) [APPWT peptide F764W]

fold decrease in affinity relative to the APPWT peptide [5]: 18 fold
Molecule: NGYENPTYKFAE (peptide, UniProt P05067 755-766, looked up) [APPWT peptide F765A]

binding result [5]: binds
Molecule: NGYENPTYKFWE (peptide, UniProt P05067 755-766, looked up) [APPWT peptide F765W]

fold reduction in affinity relative to Mint2-PARM^WT [6]: 45 fold
B1: Mint2-PARM F520A (domain or fragment, human, UniProt Q99767 364-570, looked up)
chain: EDLIDGIIFAANYLGSTQLLSERNPSKNIRMMQAQEAVSRVKRMQKAAKIKKKANSEGDAQTLTEVDLFISTQRIKVLNADTQETMMDHALRTISYIADIGNIVVLMARRRMPRSASQDCIETTPGAQEGKKQYKMICHVFESEDAQLIAQSIGQAASVAYQEFLRANGINPEDLSQKEYSDIINTQEMYNDDLIHFSNSENCKELQ

fold reduction in affinity relative to wild type [6]: 25 fold
B2: semisynthetic Mint2-pPARMSS D462δ (domain or fragment, human, UniProt Q99767 364-570, looked up)
chain: EDLIDGIIFAANYLGSTQLLSERNPSKNIRMMQAQEAVSRVKRMQKAAKIKKKANSEGDAQTLTEVDLFISTQRIKVLNADTQETMMDHALKTISYIADIGNIVVLMARRRMPRSASQDAIETTPGAQEGKKQYKMIAHVFESEDAQLIAQSIGQAFSVAYQEFLRANGINPEDLSQKEYSDIINTQEMYNDDLIHFSNSENAKELQ
modifications: backbone amide-to-ester at D462 (α-hydroxy acid, D462δ)

fold reduction in affinity relative to wild type [6]: 14 fold
B3: semisynthetic Mint2-pPARMSS S458σ (domain or fragment, human, UniProt Q99767 364-570, looked up)
chain: EDLIDGIIFAANYLGSTQLLSERNPSKNIRMMQAQEAVSRVKRMQKAAKIKKKANSEGDAQTLTEVDLFISTQRIKVLNADTQETMMDHALKTISYIADIGNIVVLMARRRMPRSASQDAIETTPGAQEGKKQYKMIAHVFESEDAQLIAQSIGQAFSVAYQEFLRANGINPEDLSQKEYSDIINTQEMYNDDLIHFSNSENAKELQ
modifications: backbone amide-to-ester at S458 (α-hydroxy acid, S458σ)

fold decrease in affinity relative to wild-type Mint2-PARM [6]: 72 fold
B4: human Mint2-PARM Y459A/F520A (hMint2^Y459A/F520A) (domain or fragment, UniProt Q99767 364-570, looked up)
chain: EDLIDGIIFAANYLGSTQLLSERNPSKNIRMMQAQEAVSRVKRMQKAAKIKKKANSEGDAQTLTEVDLFISTQRIKVLNADTQETMMDHALRTISAIADIGNIVVLMARRRMPRSASQDCIETTPGAQEGKKQYKMICHVFESEDAQLIAQSIGQAASVAYQEFLRANGINPEDLSQKEYSDIINTQEMYNDDLIHFSNSENCKELQ

fold reduction in affinity relative to Mint2-PARM^WT [6]: > 10 fold
B5: Mint2-PARM L454A (domain or fragment, human, UniProt Q99767 364-570, looked up)
chain: EDLIDGIIFAANYLGSTQLLSERNPSKNIRMMQAQEAVSRVKRMQKAAKIKKKANSEGDAQTLTEVDLFISTQRIKVLNADTQETMMDHAARTISYIADIGNIVVLMARRRMPRSASQDCIETTPGAQEGKKQYKMICHVFESEDAQLIAQSIGQAFSVAYQEFLRANGINPEDLSQKEYSDIINTQEMYNDDLIHFSNSENCKELQ

Molecule: B6
binding result [5]: binds
binding result (Mint2-PARM D462A): binds

fold reduction in affinity relative to Mint2-PARM^WT [6]: > 10 fold
B7: Mint2-PARM Y459A (domain or fragment, human, UniProt Q99767 364-570, looked up)
chain: EDLIDGIIFAANYLGSTQLLSERNPSKNIRMMQAQEAVSRVKRMQKAAKIKKKANSEGDAQTLTEVDLFISTQRIKVLNADTQETMMDHALRTISAIADIGNIVVLMARRRMPRSASQDCIETTPGAQEGKKQYKMICHVFESEDAQLIAQSIGQAFSVAYQEFLRANGINPEDLSQKEYSDIINTQEMYNDDLIHFSNSENCKELQ
